Assay results as given in ChEMBL document CHEMBL3351678, “Benzoquinones as inhibitors of botulinum neurotoxin serotype A” (Bioorg Med Chem, 2014).
Active and inactive are the calls of the source. The calls are words filed in the database; no cut-off is given here.

Assays:
[1] = molecular target: Botulinum neurotoxin type A (Clostridium botulinum) (UniProt P0DPI0); assay: Inhibition of recombinant Clostridium botulinum neurotoxin serotype A light chain assessed as Kinact to KI ratio at 50 uM after 1.5 hrs by SNAPtide FRET based assay
[2] = molecular target: T1, Botulinum neurotoxin type A (Clostridium botulinum, UniProt P0DPI0); assay: Competitive inhibition of recombinant Clostridium botulinum neurotoxin serotype A light chain assessed as [13C]-labeled 9-mer cleavage product formation using 66-mer substrate after 25 mins by LC-MS method
In short: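 66-mer SNAP-25 substrate (5 µM) cleaved by recombinant BoNT/A LC (0.8 nM) in 40 mM HEPES pH 7.4 for 25 min. Quenched with 20% TFA. 13C-labelled 9-mer internal standard added, and cleavage product quantified by LCMS relative to it. IC50 derived from initial velocities using the rearranged IC50 equation.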

[3] = Glutathione reactivity at 1 mM in presence of 1 mM glutathione containing PBS and 1 mM EDTA buffer at pH 7.4 assessed as remaining GSH level after 30 mins by spectrophotometry by Ellman's method
In short: (§1)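 Compound (1 mM) incubated with glutathione (1 mM) in PBS + 1 mM EDTA, pH 7.4. At each time point, an aliquot was diluted 1:10 into 4 mg/mL DTNB and absorbance read at 412 nm. Compound blanks included. Free GSH quantified against a 0–1.25 mM GSH standard curve and expressed as % remaining.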

[4] = Glutathione reactivity at 1 mM in presence of 1 mM glutathione containing PBS and 1 mM EDTA buffer at pH 7.4 assessed as remaining GSH level after 10 seconds by spectrophotometry by Ellman's method; in short: as §1
[5] = molecular target: T1, Botulinum neurotoxin type A; assay: Competitive inhibition of recombinant Clostridium botulinum neurotoxin serotype A light chain assessed as reduction in benzoquinone-mediated BoNT/A inactivation by SNAPtide FRET based assay
[6] = molecular target: T1, Botulinum neurotoxin type A; assay: Competitive inhibition of recombinant Clostridium botulinum neurotoxin serotype A light chain assessed as reduction in initial rates of BoNT/A LC activity by SNAPtide FRET based assay
In short: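 Recombinant 425-aa BoNT/A LC (18.5 nM) and SNAPtide (5 µM) in 40 mM HEPES + 0.1% Triton X-100, pH 7.4. Cleavage read by fluorescence. Velocities fitted to V = Vcontrol/(1 + [I]/IC50) to give IC50.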

[7] = molecular target: T1, Botulinum neurotoxin type A; assay: Competitive inhibition of Clostridium botulinum neurotoxin serotype A light chain
[8] = Glutathione reactivity at 1 mM in presence of 1 mM glutathione containing PBS and 1 mM EDTA buffer at pH 7.4 assessed as remaining GSH level after 1 hr by spectrophotometry by Ellman's method; in short: as §1
[9] = Glutathione reactivity at 1 mM in presence of 1 mM glutathione containing PBS and 1 mM EDTA buffer at pH 7.4 assessed as second order rate constant by spectrophotometry by Ellman's method
In short: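 Compound and glutathione (1 mM each) in PBS + 1 mM EDTA, pH 7.4. Free thiol followed over time by 1:10 dilution into 4 mg/mL DTNB, A412, with compound blanks and a GSH standard curve. Second-order kGSH of Michael adduct formation derived from 1/[GSH] − 1 = 2kGSH·t.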

[10] = molecular target: Botulinum neurotoxin type A (Clostridium botulinum) (UniProt P0DPI0); assay: Irreversible inhibition of recombinant Clostridium botulinum neurotoxin serotype A light chain assessed as Kinact to KI ratio after 1.5 hrs by SNAPtide FRET based assay
[11] = molecular target: Botulinum neurotoxin type A (Clostridium botulinum) (UniProt P0DPI0); assay: Inhibition of recombinant Clostridium botulinum neurotoxin serotype A light chain assessed as [13C]-labeled 9-mer cleavage product formation at 50 uM using 66-mer substrate after 25 mins by LC-MS method
In short: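 Inhibitors at 50 µM with recombinant BoNT/A LC (0.8 nM) and 66-mer substrate (5 µM) in 40 mM HEPES pH 7.4. Cleavage ran 25 min, then quenched with 20% TFA. 9-mer product quantified by LCMS against a 13C-labelled 9-mer internal standard.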

[12] = molecular target: Botulinum neurotoxin type A (Clostridium botulinum) (UniProt P0DPI0); assay: Time dependent inhibition of recombinant Clostridium botulinum neurotoxin serotype A light chain assessed as Kinact to KI ratio after 1.5 hrs by SNAPtide FRET based assay
In short: (§2)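 Recombinant 425-residue BoNT/A light chain (18.5 nM) with 5 µM SNAPtide FRET substrate in 40 mM HEPES, 0.1% Triton X-100, pH 7.4. Inhibitor is present with enzyme and substrate, without preincubation, across a range of concentrations.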

[13] = molecular target: Botulinum neurotoxin type A (Clostridium botulinum) (UniProt P0DPI0); assay: Time dependent inhibition of recombinant Clostridium botulinum neurotoxin serotype A light chain assessed as Kinact to KI ratio at 200 uM by SNAPtide FRET based assay; in short: as §2

T1 sequence (P0DPI0 2-448 limits assumed): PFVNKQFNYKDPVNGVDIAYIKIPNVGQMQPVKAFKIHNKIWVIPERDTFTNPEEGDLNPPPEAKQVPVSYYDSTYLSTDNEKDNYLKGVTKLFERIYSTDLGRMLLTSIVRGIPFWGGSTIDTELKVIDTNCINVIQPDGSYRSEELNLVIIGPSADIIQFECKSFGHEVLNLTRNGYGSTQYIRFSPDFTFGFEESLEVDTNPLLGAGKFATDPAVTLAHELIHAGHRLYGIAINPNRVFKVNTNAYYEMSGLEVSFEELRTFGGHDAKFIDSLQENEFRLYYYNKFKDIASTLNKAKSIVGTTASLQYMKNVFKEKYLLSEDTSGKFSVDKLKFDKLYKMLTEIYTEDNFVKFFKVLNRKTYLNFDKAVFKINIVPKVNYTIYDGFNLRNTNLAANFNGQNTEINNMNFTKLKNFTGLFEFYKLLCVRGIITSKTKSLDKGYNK
Chain of Botulinum neurotoxin type A (Clostridium botulinum) (P0DPI0 2-448 limits assumed): as above

CC1=CC(=O)C(C(C)C)=CC1=O
Ratio [1]: 0.38 M⁻¹ s⁻¹

O=C(NCc1ccc(-c2ccccc2)cc1)c1nc[nH]n1
IC50 ([2]; read-out: IC50): 210 µM

COC1=CC(=O)C=CC1=O
Ratio [1]: 4.1 M⁻¹ s⁻¹

O=C1C=CC(=O)c2c(OCc3ccccc3)cccc21
Activity [3]: 39%
Ratio [1]: 2 M⁻¹ s⁻¹
Activity [4]: 57%

O=C1C=C(Cl)C(=O)C=C1Cl
Activity [3]: 0%
Ratio [1]: 84 M⁻¹ s⁻¹
Activity [4]: 0%

O=C1C=CC(=O)C(c2ccccc2)=C1
Activity [3]: 8%
Ratio [1]: 9.7 M⁻¹ s⁻¹
Activity [4]: 21%

O=C1C=CC(=O)C(CNCC(=O)Nc2cccc(OCc3ccccc3)c2)=C1
IC50 ([2]; read-out: IC50): 18 µM

ONCC12CC3CC(CC(C3)C1)C2
IC50 [5]: 1.5 µM
IC50 [6]: 1.6 µM
Ki [7]: 0.46 µM

O=C1C=CC(=O)C(Cn2cnc(C(=O)NCc3ccc(-c4ccccc4)cc3)n2)=C1
IC50 ([2]; read-out: IC50): 2.5 µM

COc1ccc(OC)c(Cn2cnc(C(=O)NCc3ccc(-c4ccccc4)cc3)n2)c1
IC50 ([2]; read-out: IC50): 40 µM

COc1ccc(OC)c(CNCC(=O)Nc2cccc(OCc3ccccc3)c2)c1
IC50 ([2]; read-out: IC50): 25 µM

NCC(=O)NCc1ccc(-c2ccccc2)cc1
IC50 ([2]; read-out: IC50): 160 µM

C[C@]12CC[C@@H]3c4ccc(C5=CC(=O)C=CC5=O)cc4CC[C@H]3[C@@H]1CCC2=O
Ratio [1]: 3.9 M⁻¹ s⁻¹

NCC(=O)Nc1ccc(Oc2ccccc2)cc1
IC50 [5]: 258 µM
IC50 [6]: 163 µM
IC50 ([2]; read-out: IC50): 120 µM

O=C1C=CC(=O)C(c2ccc(I)cc2)=C1
Ratio [1]: 10 M⁻¹ s⁻¹

O=C(NCc1ccc(Oc2ccccc2)cc1)c1ccccn1
IC50 ([2]; read-out: IC50): 570 µM

COC1=CC(=O)C=C(OC)C1=O
Activity [3]: 0%
inhibition [1]: inactive
Activity [4]: 45%

CC1=CC(=O)c2ccccc2C1=O
Ratio [1]: 1.1 M⁻¹ s⁻¹

NCC(=O)Nc1cccc(OCc2ccccc2)c1
IC50 ([2]; read-out: IC50): 417 µM

O=C1C=CC(=O)C(CC(=O)O)=C1
Ratio [1]: 0.56 M⁻¹ s⁻¹
IC50 ([2]; read-out: IC50): 9.3 µM

CC(=O)Oc1cccc2c1C(=O)C=CC2=O
Activity [3]: 26%
Ratio [1]: 4 M⁻¹ s⁻¹
Activity [4]: 51%

COc1cccc2c1C(=O)C=CC2=O
Activity [8]: 14%
Activity [3]: 27%
K [9]: 0.053 min⁻¹
Ratio [1]: 0.99 M⁻¹ s⁻¹
Activity [4]: 80%

O=C1C=CC(=O)C(Nc2ccccn2)=C1
IC50 ([2]; read-out: IC50): 97 µM

COC1=C(c2ccc(C)cc2)C(=O)C=CC1=O
Activity [3]: 19%
Ratio [1]: 9.5 M⁻¹ s⁻¹
Activity [4]: 25%

COC1=CC(=O)C(OC)=C(c2ccc(C)cc2)C1=O
Activity [8]: 35%
Activity [3]: 49%
K [9]: 0.032 min⁻¹
Ratio [1]: 0.82 M⁻¹ s⁻¹
Activity [4]: 89%

O=C1C=CC(=O)C=C1
Ratio [10]: 12.4 M⁻¹ s⁻¹
Activity [3]: 6%
Ratio [1]: 17 M⁻¹ s⁻¹
inhibition [11]: Active
Activity [4]: 24%
Ratio [12]: 11.8 M⁻¹ s⁻¹

Cc1ccc(C2=CC(=O)c3ccccc3C2=O)cc1
Ratio [1]: 0.91 M⁻¹ s⁻¹

O=C1C=CC(=O)c2c(O)ccc(O)c21
Activity [8]: 26%
Activity [3]: 39%
K [9]: 0.025 min⁻¹
Ratio [1]: 2.2 M⁻¹ s⁻¹
Activity [4]: 85%

COc1ccc(OC)c(Nc2cccc(C(=O)NCc3ccc(Oc4ccccc4)cc3)n2)c1
IC50 ([2]; read-out: IC50): 200 µM

O=C1C=CC(=O)c2ccccc21
Activity [3]: 20%
Ratio [1]: 2 M⁻¹ s⁻¹
Activity [4]: 47%

O=C1C=CC(=O)C(CCC(=O)O)=C1
Ratio [1]: 1.2 M⁻¹ s⁻¹
IC50 [2]: Not Active

CC1=CC(=O)C=CC1=O
Activity [3]: 5%
Ratio [1]: 2.5 M⁻¹ s⁻¹
Activity [4]: 35%

COC(=O)c1cccc(NC2=CC(=O)C=CC2=O)n1
IC50 ([2]; read-out: IC50): 14 µM

CC1=CC(=O)C=C(C)C1=O
Activity [3]: 0%
inhibition [1]: inactive
Activity [4]: 22%

O=C1C=CC(=O)c2c(O)cccc21
Ratio [10]: 3.71 M⁻¹ s⁻¹
Activity [3]: 32%
Ratio [1]: 5.3 M⁻¹ s⁻¹
Ratio [13]: 3.35 M⁻¹ s⁻¹
Activity [4]: 44%

O=C1C=CC(=O)C(Cl)=C1
Ratio [1]: 51 M⁻¹ s⁻¹

O=C1C=CC(=O)C(Nc2cccc(C(=O)NCc3ccc(Oc4ccccc4)cc3)n2)=C1
Ratio [1]: 1.7 M⁻¹ s⁻¹
IC50 ([2]; read-out: IC50): 2.3 µM

O=C1C=CC(=O)c2cc(O)ccc21
Activity [8]: 22%
Ratio [10]: 1.17 M⁻¹ s⁻¹
Activity [3]: 32%
K [9]: 0.036 min⁻¹
Ratio [1]: 0.94 M⁻¹ s⁻¹
Activity [4]: 71%

COC1=CC(=O)C(c2ccc(C)cc2)=CC1=O
inhibition [1]: inactive
